# ChEMBL document CHEMBL4177755, “Combating Drug-Resistant Fungi with Novel Imperfectly Amphipathic Palindromic Peptides” (J Med Chem, 2018)
# Activity calls are given as the source filed them. The calls are words filed in the database; no cut-off is given here.
# Legend:
# [1] = tested on: Candida albicans; assay: Antifungal activity against Candida albicans cgmcc 2.2086 after 48 hrs by broth microdilution method; assay type: functional; details: cgmcc 2.2086, 48 h
# In short: (§1)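 Modified CLSI M27-A2 broth microdilution. Yeast at (0.5−1) × 10^3 CFU/mL in MOPS-buffered RPMI 1640 was mixed 1:1 with peptide serially diluted in 0.2% BSA and incubated 48 h at 28 °C. Absorbance was read at 492 nm; MIC is the lowest concentration inhibiting 95% of growth. Triplicate, three biological replicates.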
# [2] = tested on: Candida albicans; assay: Antifungal activity against Candida albicans SP3931 after 48 hrs by broth microdilution method; assay type: functional; details: SP3931, 48 h; in short: as §1
# [3] = tested on: Candida albicans; assay: Antifungal activity against Candida albicans SP3903 after 48 hrs by broth microdilution method; assay type: functional; details: SP3903, 48 h; in short: as §1
# [4] = tested on: Candida albicans; assay: Antifungal activity against Candida albicans SP3902 after 48 hrs by broth microdilution method; assay type: functional; details: SP3902, 48 h; in short: as §1
# [5] = tested on: Candida albicans; assay: Antifungal activity against Candida albicans SP3876 after 48 hrs by broth microdilution method; assay type: functional; details: SP3876, 48 h; in short: as §1
# [6] = tested on: Candida albicans; assay: Antifungal activity against Candida albicans isolated from alveolar fluid after 48 hrs by broth microdilution method; assay type: functional; in short: as §1
# [7] = tested on: Candida albicans; assay: Antifungal activity against fluconazole-resistant Candida albicans 56452 after 48 hrs by broth microdilution method; assay type: functional; details: Candida albicans, 56452, 48 h; in short: as §1
# [8] = tested on: Candida albicans; assay: Antifungal activity against fluconazole-resistant Candida albicans 56214 after 48 hrs by broth microdilution method; assay type: functional; details: Candida albicans, 56214, 48 h; in short: as §1
# [9] = tested on: Candida albicans; assay: Antifungal activity against Candida albicans 14936 after 48 hrs by broth microdilution method; assay type: functional; details: Candida albicans, 14936, 48 h; in short: as §1
# [10] = tested on: Candida albicans; assay: Antifungal activity against fluconazole-resistant Candida albicans 17546 after 48 hrs by broth microdilution method; assay type: functional; details: Candida albicans, 17546, 48 h; in short: as §1
# [11] = tested on: Candida tropicalis; assay: Antifungal activity against Candida tropicalis cgmcc 2.1975 after 48 hrs by broth microdilution method; assay type: functional; details: cgmcc 2.1975, 48 h
# In short: (§2)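 Modified CLSI M27-A2 broth microdilution. Yeast were suspended in MOPS-buffered RPMI 1640 at a final (0.5−1) × 10^3 CFU/mL and mixed 1:1 with peptide serially diluted in 0.2% BSA. Plates were incubated 48 h at 28 °C and read at A492. MIC is the lowest concentration giving 95% inhibition. Run in triplicate with three biological replicates.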
# [12] = tested on: Pichia kudriavzevii; assay: Antifungal activity against Candida krusei cgmcc 2.1857 after 48 hrs by broth microdilution method; assay type: functional; details: cgmcc 2.1857, 48 h; in short: as §2
# [13] = tested on: Candida parapsilosis; assay: Antifungal activity against Candida parapsilosis cgmcc 2.3989 after 48 hrs by broth microdilution method; assay type: functional; details: Lodderomyces parapsilosis, cgmcc 2.3989, 48 h; in short: as §2
# [14] = tested on: Candida albicans; assay: Fungicidal activity against Candida albicans cgmcc 2.2086 after 96 hrs; assay type: functional; details: cgmcc 2.2086, 96 h, read-out: MFC99.9
# In short: (§3)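 After the 48 h, 28 °C broth microdilution in MOPS-buffered RPMI 1640 (inoculum (0.5−1) × 10^3 CFU/mL), 50 μL from each well was plated on YM agar for a further 48 h at 28 °C. MFC is the lowest concentration killing at least 99.9% of cells. Triplicate, three biological replicates.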
# [15] = tested on: Candida albicans; assay: Fungicidal activity against Candida albicans SP3931 after 96 hrs; assay type: functional; details: SP3931, 96 h, read-out: MFC99.9; in short: as §3
# [16] = tested on: Candida albicans; assay: Fungicidal activity against Candida albicans SP3903 after 96 hrs; assay type: functional; details: SP3903, 96 h, read-out: MFC99.9; in short: as §3
# [17] = tested on: Candida albicans; assay: Fungicidal activity against Candida albicans SP3902 after 96 hrs; assay type: functional; details: SP3902, 96 h, read-out: MFC99.9; in short: as §3
# [18] = tested on: Candida albicans; assay: Fungicidal activity against Candida albicans SP3876 after 96 hrs; assay type: functional; details: SP3876, 96 h, read-out: MFC99.9; in short: as §3
# [19] = tested on: Candida albicans; assay: Fungicidal activity against Candida albicans isolated from alveolar fluid after 96 hrs; assay type: functional; details: read-out: MFC99.9; in short: as §3
# [20] = tested on: Candida albicans; assay: Fungicidal activity against fluconazole-resistant Candida albicans 56452 after 96 hrs; assay type: functional; details: Candida albicans, 56452, 96 h; read-out: MFC99.9; in short: as §3
# [21] = tested on: Candida albicans; assay: Fungicidal activity against fluconazole-resistant Candida albicans 56214 after 96 hrs; assay type: functional; details: Candida albicans, 56214, 96 h; read-out: MFC99.9; in short: as §3
# [22] = tested on: Candida albicans; assay: Fungicidal activity against Candida albicans 14936 after 96 hrs; assay type: functional; details: Candida albicans, 14936, 96 h; read-out: MFC99.9; in short: as §3
# [23] = tested on: Candida albicans; assay: Fungicidal activity against fluconazole-resistant Candida albicans 17546 after 96 hrs; assay type: functional; details: Candida albicans, 17546, 96 h; read-out: MFC99.9; in short: as §3
# [24] = tested on: Candida tropicalis; assay: Fungicidal activity against Candida tropicalis cgmcc 2.1975 after 96 hrs; assay type: functional; details: cgmcc 2.1975, 96 h, read-out: MFC99.9
# In short: (§4)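 Wells from the 48 h, 28 °C RPMI 1640/MOPS microdilution plates were plated on YM agar and incubated a further 48 h at 28 °C. MFC is the lowest concentration killing at least 99.9% of cells. Run in triplicate with three biological replicates.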
# [25] = tested on: Pichia kudriavzevii; assay: Fungicidal activity against Candida krusei cgmcc 2.1857 after 96 hrs; assay type: functional; details: cgmcc 2.1857, 96 h, read-out: MFC99.9; in short: as §4
# [26] = tested on: Candida parapsilosis; assay: Fungicidal activity against Candida parapsilosis cgmcc 2.3989 after 96 hrs; assay type: functional; details: Lodderomyces parapsilosis, cgmcc 2.3989, 96 h; read-out: MFC99.9; in short: as §4
# [27] = tested on: Candida albicans; assay: Antifungal activity against Candida albicans cgmcc 2.2086 in presence of NaCl by broth dilution method; assay type: functional
# [28] = tested on: Candida albicans; assay: Antifungal activity against Candida albicans cgmcc 2.2086 in presence of KCl by broth dilution method; assay type: functional
# [29] = tested on: Candida albicans; assay: Antifungal activity against Candida albicans cgmcc 2.2086 in presence of NH4Cl by broth dilution method; assay type: functional
# [30] = tested on: Candida albicans; assay: Antifungal activity against Candida albicans cgmcc 2.2086 in presence of MgCl2 by broth dilution method; assay type: functional
# [31] = tested on: Candida albicans; assay: Antifungal activity against Candida albicans cgmcc 2.2086 in presence of CaCl2 by broth dilution method; assay type: functional
# [32] = tested on: Candida albicans; assay: Antifungal activity against Candida albicans cgmcc 2.2086 in presence of ZnCl2 by broth dilution method; assay type: functional
# [33] = tested on: Candida albicans; assay: Antifungal activity against Candida albicans cgmcc 2.2086 in presence of FeCl3 by broth dilution method; assay type: functional
# [34] = tested on: Candida albicans; assay: Antifungal activity against Candida albicans cgmcc 2.2086 in presence of 12.5% human heat-inactivated serum by broth dilution method; assay type: functional
# [35] = tested on: Candida albicans; assay: Antifungal activity against Candida albicans cgmcc 2.2086 in presence of 25% human heat-inactivated serum by broth dilution method; assay type: functional
# [36] = tested on: Candida albicans; assay: Antifungal activity against Candida albicans cgmcc 2.2086 in presence of 50% human heat-inactivated serum by broth dilution method; assay type: functional
# [37] = tested on: Lipid bilayer; assay: Binding affinity to phosphatidylcholine/cholesterol large unilamellar vesicle assessed as induction of calcein leakage at 2 to 32 uM after 15 mins by spectrofluorophotometric method; details: 0.25 h
# In short: (§5)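 Large unilamellar vesicles were made from PG/CL/PE (2:1:7), PC/PE/PI/ergosterol (5:4:1:2) or PC/cholesterol (10:1), loaded with 70 mM calcein in Tris/NaCl/EDTA buffer at pH 7.4, frozen and thawed 20 times, and extruded through 100 nm filters. Free dye was removed by gel filtration, and peptide-induced calcein release was measured.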
# [38] = tested on: Lipid bilayer; assay: Binding affinity to phosphatidylcholine/phosphatidylethanolamine/phosphatidylinositol/ergosterol large unilamellar vesicle assessed as induction of calcein leakage at 2 to 32 uM after 15 mins by spectrofluorophotometric method; in short: as §5
# [39] = tested on: Candida albicans; assay: Disruption of cytoplasmic membrane electrical potential in Candida albicans cgmcc 2.2086 at MFC after 800 secs by DiSC3-5 dye-based fluorescence spectrophotometric method; assay type: functional, organism-based
# In short: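 Cells were loaded with the membrane potential-sensitive dye DiSC3-5, and its release on peptide treatment (various concentrations, including 1× MBC/MFC) was monitored as increasing fluorescence over 800 s.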
# [40] = tested on: Candida albicans; assay: Antifungal activity against Candida albicans 58288 after 48 hrs by broth microdilution method; assay type: functional; details: Candida albicans, 58288, 48 h; in short: as §1
# [41] = tested on: Candida albicans; assay: Fungicidal activity against Candida albicans 58288 after 96 hrs; assay type: functional; details: Candida albicans, 58288, 96 h; read-out: MFC99.9; in short: as §3
smiles,measurement,setting,value
OC(Cn1cncn1)(Cn1cncn1)c1ccc(F)cc1F [FLUCONAZOLE],MIC95,[1],1 µM
same,MIC95,[2],1 µM
same,MIC95,[3],16 µM
same,MIC95,[4],16 µM
same,MIC95,[5],> 64 µM
same,MIC95,[6],2 µM
same,MIC95,[7],> 64 µM
same,MIC95,[8],> 64 µM
same,MIC95,[9],32 µM
same,MIC95,[10],> 64 µM
same,MIC95,[11],4 µM
same,MIC95,[12],64 µM
same,MIC95,[13],4 µM
same,MFC,[14],2 µM
same,MFC,[15],64 µM
same,MFC,[16],64 µM
same,MFC,[17],> 64 µM
same,MFC,[18],> 64 µM
same,MFC,[19],8 µM
same,MFC,[20],> 64 µM
same,MFC,[21],> 64 µM
same,MFC,[22],> 64 µM
same,MFC,[23],> 64 µM
same,MFC,[24],32 µM
same,MFC,[25],64 µM
same,MFC,[26],8 µM
same,MIC,[27],1 µM
same,MIC,[28],1 µM
same,MIC,[29],1 µM
same,MIC,[30],1 µM
same,MIC,[31],1 µM
same,MIC,[32],1 µM
same,MIC,[33],1 µM
same,MIC,[34],1 µM
same,MIC,[35],1 µM
same,MIC,[36],2 µM
same,Activity,[37],Not Active
same,Activity,[38],inactive
same,Activity,[39],inactive
same,MIC95,[40],8 µM
same,MFC,[41],> 64 µM
